Laboratory results reported in ChEMBL document CHEMBL2057102, “Aminothienopyridazine inhibitors of tau aggregation: evaluation of structure-activity relationship leads to selection of candidates with desirable in vivo properties” (Bioorg Med Chem, 2012).
pIC50: −log10 of the molar value.

What was measured:
[1] = (§1) Drug uptake in B6C3F1 mouse brain at 5 mg/kg, ip after 1 hr; assay type: ADME, organism-based; parameters: dose 5 mg/kg, route intraperitoneal; details: B6C3F1, mouse, brain, read-out: Drug uptake
Outline: (§2)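 Single i.p. dose of 5 mg/kg, sacrifice 1 h later. Perfused brain hemispheres were homogenized in 10 mM ammonium acetate pH 5.7 (50% w/v). EDTA plasma was taken. Brain homogenate or plasma was extracted with acetonitrile and analysed by LC-MS/MS (MRM) against matrix standard curves. Brain-to-plasma ratio was taken from total levels.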

[2] = species: Homo sapiens; test: Inhibition of heparin-induced tau K18PL mutant aggregation assessed as soluble tau fragment level at 50 uM after 5 days by SDS-PAGE analysis
Outline: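 Secondary centrifugation assay. Heparin-induced K18 P301L tau fibrillization mixtures with compound at 50 μM were centrifuged. Soluble and insoluble fractions were analysed by SDS-PAGE to give the percentage of tau remaining soluble.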

[3] = Ratio of fraction unbound in brain homogenate to plasma in mouse at 1 uM after 5 hrs by equilibrium dialysis; assay type: ADME, tissue-based
Outline: (§3)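 Rapid equilibrium dialysis. Compound at 1 μM in mouse plasma or brain homogenate, each diluted threefold with 100 mM sodium phosphate pH 7.4. Triplicate samples dialysed against the same buffer for 5 h at 37 °C with shaking. Both sides were matrix-matched, extracted with acetonitrile and run by LC-MS/MS. fu is buffer response over sample response; brain fu was corrected for tissue dilution.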

[4] = tested on: Mus musculus; test: Ratio of drug level in brain to plasma in B6C3F1 mouse at 5 mg/kg, ip after 1 hr
[5] = tested on: Brain; test: Fraction unbound in mouse brain homogenate at 1 uM after 5 hrs by equilibrium dialysis; assay type: ADME, tissue-based; outline: as §3
[6] = species: Homo sapiens; test: Inhibition of heparin-induced alexa red-labelled tau K18PL mutant aggregation after 6 hrs by thioflavin-T fluorescence assay relative to control
Outline: (§4)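 Heparin-induced fibrillization of tau K18 fragment (residues 244–369) carrying P301L, with tau at 20 μM in sodium acetate buffer. Fibril formation was read by thioflavin-T fluorescence. IC50 came from sigmoidal fitting of concentration-response data, each concentration in triplicate. Values are from a single fit, or the mean of 2 or more analyses where marked.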

[7] = (§5) Drug uptake in B6C3F1 mouse plasma at 5 mg/kg, ip after 1 hr; assay type: ADME, organism-based; parameters: dose 5 mg/kg, route intraperitoneal; details: B6C3F1, mouse, plasma; outline: as §2
[8] = Inhibition of heparin-induced alexa red-labelled tau K18PL mutant aggregation after 6 hrs by thioflavin-T fluorescence assay; parameters: species or system Homo sapiens; outline: as §4
[9] = tested on: Brain; test: as §1; assay type: ADME, organism-based; parameters: dose 5 mg/kg, route intraperitoneal; details: mouse, in vivo, 1 h, BLD = below limit of detection; outline: as §2
[10] = tested on: Plasma; test: as §5; assay type: ADME, organism-based; parameters: dose 5 mg/kg, route intraperitoneal; details: mouse, in vivo, 1 h, BLD = below limit of detection; outline: as §2

Row | SMILES | concentration at 1 h [1] | inhibition [2] | Ratio [3] | BPR [4] | Fu [5] | Imax [6] | concentration at 1 h [7] | pIC50 [8] | Drug uptake [9] | Cp [10]
1 | Cc1nn(Cc2ccccc2)c(=O)c2c(N)scc12 | 48 ng/g | 73% | 0.77 | 0.6 | 5.1% | 89% | 78 ng/mL | 5.80 |  | 
2 | Cc1nn(C)c(=O)c2c(N)scc12 |  | 76% |  |  |  | 82% | 10 ng/mL | 5.60 | BLD | 
3 | Cc1nn(-c2ccccn2)c(=O)c2c(N)scc12 | 7.5 ng/g | 78% |  | 0.116 |  | 85% | 61 ng/mL | 5.70 |  | 
4 | CCOC(=O)c1c(C(=O)c2ccccc2)csc1N |  | 6.5% |  |  |  | 29% |  |  |  | 
5 | CC(C)NC(=O)c1nn(-c2cccc(Cl)c2)c(=O)c2c(N)scc12 |  | 73% |  |  |  | 82% |  | 5.49 |  | 
6 | Nc1scc2c(C(=O)O)nn(-c3ccc(F)cc3)c(=O)c12 |  | 83% |  |  |  | 84% |  | 5.70 |  | 
7 | Nc1scc2c(C(=O)NC3CC3)nn(-c3ccc(C(F)(F)F)cc3)c(=O)c12 |  | 83% |  |  |  | 64% |  | 5.20 |  | 
8 | CCOC(=O)c1nn(-c2ccc(F)cc2)c(=O)c2c(N)scc12 |  | 63% |  |  |  | 77% |  | 6.00 |  | 
9 | CCOC(=O)C1=NN(c2ccc(Cl)cc2)C(=O)C(C#N)C1C (stereo not given) |  | 21% |  |  |  | 4.4% |  |  |  | 
10 | Cc1nn(CC(F)(F)F)c(=O)c2c(N)scc12 |  | 78% |  |  |  | 81% |  | 5.00 |  | 
11 | CCOC(=O)c1nn(-c2ccc(Cl)cc2)c(=O)c2c1C(O)NC2=O (stereo not given) |  | 15% |  |  |  | 57% |  |  |  | 
12 | CC(C)NC(=O)c1nn(-c2ccc(Cl)cc2)c(=O)c2c1CSC2=O | 16.3 ng/g | 85% |  | 0.0035 |  | 96% | 4700 ng/mL | 5.00 |  | 
13 | CC(C)NC(=O)c1nn(-c2ccc(OC(F)(F)F)cc2)c(=O)c2c(N)scc12 |  | 42% |  |  |  | 67% |  | 4.80 |  | 
14 | CCOC(=O)c1nn(-c2ccc(Cl)cc2)c(=O)c2c(NC)scc12 |  | 51% |  |  |  | 39% |  |  |  | 
15 | Cc1nn(-c2ccc(Cl)cc2)c(=O)c2c(N)scc12 |  | 70% |  |  |  | 85% |  | 5.70 |  | 
16 | CCOC(=O)c1nn(-c2cccc(Cl)c2)c(=O)c2c(N)scc12 |  | 73% |  |  |  | 82% |  | 5.49 |  | 
17 | CCOC(=O)c1nn(-c2ccc(C(F)(F)F)cc2)c(=O)c2c(N)scc12 |  | 27% |  |  |  | 48% |  |  |  | 
18 | O=C(O)c1nn(-c2ccc(F)cc2)c(=O)c2c1CSC2=O |  | 87% |  |  |  | 92% |  | 5.60 |  | 
19 | CCOC(=O)c1nn(-c2ccc(Cl)cc2)c(=O)c2c(N)sc(Br)c12 |  | 62% |  |  |  | 92% |  | 5.40 |  | 
20 | Nc1scc2c(C(=O)O)nn(-c3cccc(Cl)c3)c(=O)c12 |  | 73% |  |  |  | 92% |  | 5.80 |  | 

Results, then the compound that gave them:

Row | concentration at 1 h [1] | inhibition [2] | Ratio [3] | BPR [4] | Fu [5] | Imax [6] | concentration at 1 h [7] | pIC50 [8] | Drug uptake [9] | Cp [10] | SMILES
21 | 14.1 ng/g | 84% |  | 0.098 |  | 86% | 150 ng/mL | 4.80 |  |  | CC(C)NC(=O)c1nn(-c2ccc(O)cc2)c(=O)c2c(N)scc12
22 |  | 71% |  |  |  | 92% |  | 5.80 |  |  | Nc1scc2c(C(=O)O)nn(-c3ccc(OC(F)(F)F)cc3)c(=O)c12
23 |  | 71% |  |  |  | 75% |  | 5.70 |  |  | CCOC(=O)c1nn(-c2ccccc2Cl)c(=O)c2c(N)scc12
24 |  | 44% |  |  |  | 68% |  |  |  |  | Nc1scc2c(C(=O)NC3CC3)nn(-c3ccccc3Cl)c(=O)c12
25 |  | 83% |  |  |  | 88% |  | 4.70 |  |  | Nc1scc2c(C(=O)O)nn(-c3ccc(C(F)(F)F)cc3)c(=O)c12
26 |  | 29% |  |  |  | 41% |  |  |  |  | CCOC(=O)c1nn(-c2ccc(OC(F)(F)F)cc2)c(=O)c2c(N)scc12
27 |  | 86% |  |  |  | 65% |  | 4.50 |  |  | Cc1nn(C2CCCCC2)c(=O)c2c(N)scc12
28 |  | 84% |  |  |  | 74% |  | 5.40 |  |  | Cc1nn(-c2cccnc2)c(=O)c2c(N)scc12
29 |  | 65% |  |  |  | 88% |  | 5.70 |  |  | CCOC(=O)c1nn(-c2ccc(Cl)cc2)c(=O)c2c(N)sc(Cl)c12
30 |  | 17% |  |  |  | 95% |  | 4.70 |  |  | Cc1nn(C(C)C)c(=O)c2c(N)scc12
31 | 280 ng/g | 77% | 1.3 | 2.68 | 2.9% | 89% | 110 ng/mL | 5.80 |  |  | CC(C)NC(=O)c1nn(-c2ccc(F)cc2)c(=O)c2c(N)scc12
32 |  | 64% |  |  |  | 86% |  | 5.49 |  |  | Nc1scc2c(C(=O)O)nn(-c3ccccc3Cl)c(=O)c12
33 |  | 82% |  |  |  | 103% |  | 5.20 |  |  | Nc1scc2c(-c3ccccc3)nn(CC(F)(F)F)c(=O)c12
34 |  | 17% |  |  |  | 8% |  |  |  |  | CCOC(=O)c1nn(-c2ccc(C(C)C)cc2)c(=O)c2c(N)scc12
35 |  | 81% |  |  |  | 87% |  | 5.10 | BLD | BLD | Cc1n[nH]c(=O)c2c(N)scc12
36 |  | 92% |  |  |  | 89% |  | 4.70 |  |  | CC(C)n1nc(-c2ccccc2)c2csc(N)c2c1=O
37 |  | 69% |  |  |  | 81% |  | 5.30 |  |  | CCOC(=O)c1nn(-c2ccc(O)cc2)c(=O)c2c(N)scc12
38 | 637 ng/g | 75% | 2.31 | 1.59 | 3.2% | 83% | 401 ng/mL | 5.10 |  |  | Nc1scc2c(C(=O)NCC(F)(F)F)nn(-c3ccc(F)cc3)c(=O)c12
39 |  | 86% |  |  |  | 82% |  | 5.40 |  |  | CC(C)c1ccc(-n2nc(C(=O)NC3CC3)c3csc(N)c3c2=O)cc1
40 |  | 70% |  |  |  | 84% |  | 5.40 |  |  | Nc1scc2c(C(=O)O)nn(-c3ccc(O)cc3)c(=O)c12
